According to ChEMBL document CHEMBL2163314, “Potent aminocyclitol glucocerebrosidase inhibitors are subnanomolar pharmacological chaperones for treating gaucher disease” (J Med Chem, 2012):

How the values were obtained:
[1] = Agonist activity at glucosylceramidase […] mutant in lymphoblast obtained from Gaucher disease patient using 4-methylumbelliferyl-beta-D-glucopyranoside as substrate preincubated at 50 nM for 3 days measured 2 hrs post substrate addition by fluorescence assay relative to untreated control; format: functional, Homo sapiens
Outline: (§1)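 Homozygous L444P GD type 2 patient-derived lymphoblasts (GM08752) in RPMI-1640 with 15% FBS, seeded at 2 × 10^5 cells/well and exposed to compound for 3 days. Cells were washed with PBS and sonicated in water. Homogenate was assayed with 6 mM 4-methylumbelliferyl-β-D-glucopyranoside in 0.1 M citrate phosphate, pH 5.2, with 0.25% taurocholate and 0.1% Triton X-100, for 2 h at 37 °C. Fluorescence read at 355/460 nm, normalized to untreated cells, triplicate.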

[2] = Agonist activity at glucosylceramidase […] mutant in lymphoblast obtained from Gaucher disease patient using 4-methylumbelliferyl-beta-D-glucopyranoside as substrate preincubated at 100 nM for 3 days measured 2 hrs post substrate addition by fluorescence assay relative to untreated control; format: functional, Homo sapiens; outline: as §1
[3] = Agonist activity at glucosylceramidase […] mutant in lymphoblast obtained from Gaucher disease patient using 4-methylumbelliferyl-beta-D-glucopyranoside as substrate preincubated at 5 nM for 3 days measured 2 hrs post substrate addition by fluorescence assay relative to untreated control; format: functional, Homo sapiens
Outline: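 L444P homozygous lymphoblasts from a GD type 2 patient, cultured in RPMI-1640 with 15% FBS at 37 °C, 5% CO2, seeded 2 × 10^5 cells/well and treated 3 days. Sonicated water lysate assayed with 6 mM 4-MU-β-glucoside at pH 5.2 (citrate phosphate, taurocholate, Triton X-100), 37 °C for 2 h. Fluorescence at 355/460 nm, relative to untreated cells; triplicate.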

[4] = Agonist activity at glucosylceramidase […] mutant in lymphoblast obtained from Gaucher disease patient using 4-methylumbelliferyl-beta-D-glucopyranoside as substrate preincubated at 1 uM for 3 days measured 2 hrs post substrate addition by fluorescence assay relative to untreated control; format: functional, Homo sapiens; outline: as §1
[5] = biological target: T1, Non-lysosomal glucosylceramidase (Mus musculus) (UniProt Q69ZF3); test: Inhibition of GBA2 activity in mouse tissue homogenate at 5 uM
T1 sequence (whole entry): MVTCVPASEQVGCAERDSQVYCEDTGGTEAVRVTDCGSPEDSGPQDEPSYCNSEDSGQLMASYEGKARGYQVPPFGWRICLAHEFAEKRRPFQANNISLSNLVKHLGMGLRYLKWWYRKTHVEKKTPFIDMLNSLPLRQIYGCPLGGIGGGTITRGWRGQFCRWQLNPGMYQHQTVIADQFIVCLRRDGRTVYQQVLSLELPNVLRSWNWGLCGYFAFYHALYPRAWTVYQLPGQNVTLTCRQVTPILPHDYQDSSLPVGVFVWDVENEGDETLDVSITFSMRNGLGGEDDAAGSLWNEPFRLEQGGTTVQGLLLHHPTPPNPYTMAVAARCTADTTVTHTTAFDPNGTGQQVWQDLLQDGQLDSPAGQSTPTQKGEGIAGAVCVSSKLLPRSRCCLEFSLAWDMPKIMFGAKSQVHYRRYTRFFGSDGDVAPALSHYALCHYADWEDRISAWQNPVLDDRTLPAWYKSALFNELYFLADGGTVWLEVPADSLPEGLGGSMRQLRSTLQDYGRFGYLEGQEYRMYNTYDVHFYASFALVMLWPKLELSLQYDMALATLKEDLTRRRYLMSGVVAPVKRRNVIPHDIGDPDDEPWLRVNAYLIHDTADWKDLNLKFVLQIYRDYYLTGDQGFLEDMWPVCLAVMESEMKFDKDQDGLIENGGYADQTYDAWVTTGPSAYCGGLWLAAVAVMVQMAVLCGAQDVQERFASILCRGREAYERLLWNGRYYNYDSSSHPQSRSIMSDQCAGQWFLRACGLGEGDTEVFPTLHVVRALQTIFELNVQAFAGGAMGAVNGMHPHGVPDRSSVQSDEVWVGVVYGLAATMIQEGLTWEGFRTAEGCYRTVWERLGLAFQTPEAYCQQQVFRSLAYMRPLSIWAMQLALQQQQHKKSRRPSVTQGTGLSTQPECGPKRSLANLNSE
Outline: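 Mouse tissue homogenates were used to separate nonlysosomal GBA2 from lysosomal GCase β-glucosidase activity. Compounds were screened at 50 and 5 μM with 3 mM substrate. Two independent experiments, each run in duplicate.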

[6] = biological target: T2, Lysosomal acid glucosylceramidase (Homo sapiens, UniProt P04062); test: Inhibition of lysosomal beta-glucosidase in human fibroblast using 4-methylumbelliferyl-beta-D-glucopyranoside as substrate preincubated for 24 hrs before substrate addition measured after 2 hrs by fluorometry
T2 sequence (P04062 whole entry): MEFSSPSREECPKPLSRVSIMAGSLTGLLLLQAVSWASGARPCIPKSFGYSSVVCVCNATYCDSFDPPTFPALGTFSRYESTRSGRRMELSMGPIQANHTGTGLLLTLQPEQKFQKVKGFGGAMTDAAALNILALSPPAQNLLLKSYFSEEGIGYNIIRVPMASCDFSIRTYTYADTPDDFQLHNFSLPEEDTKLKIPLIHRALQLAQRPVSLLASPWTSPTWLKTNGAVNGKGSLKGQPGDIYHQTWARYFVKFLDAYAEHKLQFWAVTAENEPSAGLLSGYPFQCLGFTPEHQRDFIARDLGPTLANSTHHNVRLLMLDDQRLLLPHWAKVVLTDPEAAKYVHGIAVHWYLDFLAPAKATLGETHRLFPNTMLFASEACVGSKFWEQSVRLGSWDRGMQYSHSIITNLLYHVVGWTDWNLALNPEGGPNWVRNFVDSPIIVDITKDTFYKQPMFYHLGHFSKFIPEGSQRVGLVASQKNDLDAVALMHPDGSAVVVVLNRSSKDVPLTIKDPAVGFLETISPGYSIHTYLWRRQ
Outline: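 Wild-type human fibroblasts (DMEM, 10% FBS; passages 14–30) plated overnight, then compound in fresh medium for 24 h at 37 °C, 5% CO2. Intact washed monolayers given PBS plus 200 mM acetate pH 4.0 and 5 mM 4-MU-β-glucoside, 37 °C for 2 h. Stopped by lysis in glycine/NaOH pH 10.6. Fluorescence at 355/460 nm; triplicate.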

CCCCCCCCCN[C@H]1[C@H](O)[C@@H](O)[C@H](O)[C@@H](O)[C@H]1OC.Cl
fold change (FC) [1]: 1.4

CCCCCCCCCO[C@H]1[C@@H](N)[C@H](O)[C@@H](O)[C@H](O)[C@H]1O.Cl
fold change (FC) [2]: 1.3

CCCCCCCCCN[C@H]1[C@H](O)[C@@H](O)[C@H](O)[C@@H](O)[C@@H]1OCCCCCCCCC.Cl
fold change (FC) [3]: 1.2

CCCCCCCCCN[C@H]1[C@H](O)[C@@H](O)[C@H](O)[C@@H](O)[C@@H]1OC.Cl
fold change (FC) [4]: 1.5

CCCCCCCCCN[C@@H]1[C@H](O)[C@@H](O)[C@H](O)[C@@H](O)[C@@H]1O
inhibition [5]: 69%

CCCCCCCCCN[C@@H]1[C@H](O)[C@H](O)[C@@H](O)[C@H](O)[C@H]1O.Cl
fold change (FC) [2]: 1.2

CCCCCCCCCN[C@H]1[C@H](O)[C@@H](O)[C@H](O)[C@@H](O)[C@H]1OCCCCCCCCC.Cl
IC50 [6]: 4.3 nM
